Measurements published in ChEMBL document CHEMBL1158394, “Diversity-oriented synthesis of furo[3,2-f]chromanes with antimycobacterial activity” (Eur J Med Chem, 2009).
≈ marks a conversion by molar mass, not a printed value.

tested on: Mycobacterium tuberculosis variant bovis BCG; assay: Antimycobacterial activity against Mycobacterium bovis BCG Pasteur after 6 days by microdilution resazurin assay; assay type: functional; details: 144 h
In short: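 Microdilution resazurin assay with M. bovis BCG inoculum grown in Dubos medium with 10% ADC. Drugs (DMSO stocks of 50 mg/mL) are twofold serially diluted in 96-well plates, with DMSO and isoniazid controls, then incubated at 37 °C. Resazurin (0.01% w/v) is added and incubation continues 24 h. MIC95 is the amount giving >95% growth inhibition, in µg/mL. Duplicate runs in two independent experiments.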

For `Cc1c(-c2ccncc2)oc2ccc3c(c12)C=CC(C)(C)O3`, which MIC95 is on record?
Its MIC95 is 6.2 µg/mL (≈ 21.3 µM).

Which MIC95 does the source give for `CC1(C)C=Cc2c(ccc3oc(-c4ccncc4)cc23)O1` here?
Its MIC95 is 6.2 µg/mL (≈ 22.4 µM).

`Cc1c2c(c3cc(/C=C/c4cccnc4)oc3c1C)CCC(C)(C)O2` was tested. Which MIC95 did it give?
The MIC95 was 6.2 µg/mL (≈ 18.6 µM).

Which MIC95 does the source give for `Cc1c2c(c3cc(-c4ccncc4)oc3c1C)CCC(C)(C)O2` here?
Its MIC95 is 3.1 µg/mL (≈ 10.1 µM).

`CC1(C)CCc2c(ccc3oc(-c4cccnc4)c(CCCO)c23)O1` was tested. Which MIC95 did it give?
Its MIC95 is 6.2 µg/mL (≈ 18.4 µM).

`Cc1c2c(c3cc(-c4cnccn4)oc3c1C)CCC(C)(C)O2` was tested. Which MIC95 did it give?
Its MIC95 is 25 µg/mL (≈ 81.1 µM).

`Cc1c2c(c3cc(-c4cccnc4)oc3c1C)CCC(C)(C)O2` was tested. Which MIC95 did it give?
Its MIC95 is 3.1 µg/mL (≈ 10.1 µM).

How did the MIC95 turn out when `Cc1c2c(c3cc(Cc4ccc(Cl)cc4)oc3c1C)CCC(C)(C)O2` was run?
Its MIC95 is over 100 µg/mL.

`Cc1c2c(c3cc(Cc4cccs4)oc3c1C)CCC(C)(C)O2` was tested. Which MIC95 did it give?
The MIC95 was over 100 µg/mL.

How did the MIC95 turn out when `Cc1c2c(c3cc(-c4ccc(NCCCN(C)C)nc4)oc3c1C)CCC(C)(C)O2` was run?
The MIC95 was 6.2 µg/mL (≈ 15.2 µM).

For `Cc1c2c(c3cc(-c4ccc(Cl)nc4)oc3c1C)CCC(C)(C)O2`, which MIC95 is on record?
The MIC95 was over 100 µg/mL.

Which MIC95 does the source give for `CC(=O)OCc1cc2c3c(c(C)c(C)c2o1)OC(C)(C)CC3` here?
The MIC95 was over 100 µg/mL.

Which MIC95 does the source give for `Cc1c2c(c3cc(CCC(=O)N4CCOCC4)oc3c1C)CCC(C)(C)O2` here?
Its MIC95 is over 100 µg/mL.

For `Cc1c2c(c3cc(Cc4cccnc4)oc3c1C)CCC(C)(C)O2`, which MIC95 is on record?
The MIC95 was 6.2 µg/mL (≈ 19.3 µM).

For `Cc1c2c(c3cc(CCc4cccnc4)oc3c1C)CCC(C)(C)O2`, which MIC95 is on record?
Its MIC95 is 3.1 µg/mL (≈ 9.24 µM).

With `CC1(C)CCc2c(ccc3oc(-c4ccncc4)c(CCCO)c23)O1` as the compound, how does the MIC95 read?
Its MIC95 is 12.5 µg/mL (≈ 37 µM).

`Cc1c2c(c3cc(-c4ccccn4)oc3c1C)CCC(C)(C)O2` was tested. Which MIC95 did it give?
Its MIC95 is over 100 µg/mL.

Which MIC95 does the source give for `Cc1c2c(c3cc(-c4ccc[n+]([O-])c4)oc3c1C)CCC(C)(C)O2` here?
Its MIC95 is 12.5 µg/mL (≈ 38.7 µM).

With `Cc1c2c(c3cc(-c4ccc(-c5nn[nH]n5)nc4)oc3c1C)CCC(C)(C)O2` as the compound, how does the MIC95 read?
Its MIC95 is 25 µg/mL (≈ 66.6 µM).

How did the MIC95 turn out when `Cc1c2c(c3cc(-c4cccs4)oc3c1C)CCC(C)(C)O2` was run?
Its MIC95 is over 100 µg/mL.

Which MIC95 does the source give for `COC(=N)c1ccc(-c2cc3c4c(c(C)c(C)c3o2)OC(C)(C)CC4)cn1` here?
Its MIC95 is 6.2 µg/mL (≈ 17 µM).

How did the MIC95 turn out when `NNC(=O)c1ccncc1` [ISONIAZID] was run?
Its MIC95 is 0.4 µg/mL (≈ 2.92 µM).
